This is an account of results in ChEMBL document CHEMBL3870302, “Computer-aided identification, synthesis and evaluation of substituted thienopyrimidines as novel inhibitors of HCV replication” (Eur J Med Chem, 2016).

Data set [1] in a line: Cytotoxicity against human HuH5.2 cells assessed as reduction in metabolic activity after 72 hrs by MTS assay. It counts as toxicity, cell-based, Huh-5-2. The conditions noted are these: for CC50 at 72 h: HuH5.2 cells. The procedure, abridged: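 Run in parallel with the replicon assay: Huh 5-2 replicon cells, 6 500 cells/well, compound series for 72 h at 37 °C, 5% CO2. Medium then replaced with 5% MTS in phenol red-free medium for 1.5 h. Absorbance at 498 nm expressed as % untreated cells; CC50 from dose-response curve as 50% reduction in metabolic activity, mean of ≥2 experiments.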

Data set [2] can be described thus: Selectivity index, ratio of CC50 for human HuH5.2 cells to EC50 for hepatitis C virus genotype 1b infected in human HuH5.2 cells. It counts as toxicity, cell-based. The conditions noted are these: for selectivity ratio: HuH5.2 cells, read-out: Ratio CC50/EC50. The procedure, abridged: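 Ratio of CC50 (MTS metabolic read-out, 72 h) to EC50 (replicon luciferase read-out, 72 h), both measured in parallel on Huh 5-2 genotype 1b replicon cells.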

Data set [3] concerns Hepatitis C virus. The data set is described as follows: Antiviral activity against Hepatitis C virus genotype 1b infected in human HuH5.2 cells after 72 hrs by luciferase reporter gene assay. It counts as functional, cell-based, Hepacivirus hominis. The procedure, abridged:
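Huh 5-2 cells with genotype 1b I389luc-ubi-neo/NS3-3'/5.1 subgenomic replicon, seeded 6 500 cells/well in DMEM/10% FCS without Geneticin, overnight 37 °C. Compound (DMSO stock diluted in medium) in 1:5 four-step or 1:2 eight-step series, 72 h. Cells PBS-washed, lysed 5 min, luciferase luminescence read, converted to % untreated control; EC50 from dose-response curve, mean of ≥2 independent experiments.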

Data set [4] in a line: Inhibition of Hepatitis C virus genotype 1b (con1) full length C-terminal His-tagged NS3 helicase expressed in Escherichia coli Rosette(DE3) assessed as inhibition of 5'-Cy5/3'-IAbRQ-labeled DNA unwinding activity by molecular beacon assay. Also on record: species or system Hepatitis C virus (isolate Con1). The procedure, abridged: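 Molecular beacon unwinding assay: 25 mM MOPS pH 6.5, 1.25 mM MgCl2, 5% DMSO, 5 µg/ml BSA, 0.01% Tween20, 0.05 mM DTT, 5 nM fluorescent DNA substrate, 12.5 nM NS3h, 1 mM ATP.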

Setting [5] is: Hepatitis C virus, genotype 1b, Huh-5-2, 72 h.

Bounds are passed on as bounds.

Consider `CCc1sc2ncnc(N/N=C(/C)c3cc(O)ccc3O)c2c1C`, for which the CC50 at 72 h in data set [1] was greater than 292 µM. Moreover, the selectivity ratio in data set [2] is greater than 364. In data set [3] (setting [5]), this compound came in with an EC50 of 0.803 µM and an EC90 of 1.62 µM. In addition, in data set [4], the IC50 is greater than 1000 µM.
For `O=C(NNc1ncnc2sccc12)c1ccccn1`, in that order: 138 µM, 445, 0.314 µM, 0.671 µM and greater than 1000 µM.
As to `c1ccc2[nH]c(Nc3ncnc4sc5c(c34)CCCC5)nc2c1`, the 50% cytotoxic concentration (CC50) at 72 h in data set [1] came out at 231 µM. Also, the selectivity ratio in data set [2] was 4.2. In data set [3] (setting [5]), this compound had a 50% effective concentration (EC50) of 55.4 µM and an EC90 greater than 104 µM. In addition, the IC50 in data set [4] was greater than 1000 µM.
For `Oc1ccc(O)c(/C=N/Nc2ncnc3sc4c(c23)CCCC4)c1`, in that order: 36.8 µM, 31.5, 1.17 µM, 2.92 µM and greater than 1000 µM.
In the case of `C/C(=N/Nc1ncnc2sc(C)c(C)c12)c1cc(O)ccc1O`, the CC50 at 72 h in data set [1] was greater than 305 µM. The selectivity ratio in data set [2] was greater than 193. In data set [3] (setting [5]), this compound had a concentration giving a half-maximal response (EC50) of 1.58 µM and a concentration for an effect of 90% (EC90) of 4.65 µM. Moreover, in data set [4], the IC50 is greater than 1000 µM.
In the same order, the values of `C/C(=N/Nc1ncnc2sccc12)c1cc(O)ccc1O` are 226 µM, 81, 2.79 µM, 4.55 µM and 229 µM.
On to `C/C(=N\Nc1ncnc2sc3c(c12)CCCC3)c1cnccn1`, for which the CC50 at 72 h in data set [1] came to 57.1 µM. Besides, in data set [2], the selectivity ratio is 160. Further, in data set [3] (setting [5]), the EC50 turned out to be 0.355 µM and the EC90 amounted to 2.85 µM. The IC50 in data set [4] is greater than 1000 µM.
In the same order, the values of `O=C(NNc1ncnc2sc3c(c12)CCCC3)c1cc(O)ccc1O` are 99.9 µM, 199, 0.502 µM, 0.945 µM and greater than 1000 µM.
Take `C/C(=N/Nc1ncnc2sc3c(c12)CCC3)c1nc2ccccc2[nH]1`: in data set [1], the CC50 at 72 h is 6.83 µM. Also, in data set [2], the selectivity ratio amounted to 8.3. In data set [3] (setting [5]), this compound came in with a concentration giving a half-maximal response (EC50) of 0.802 µM and a concentration for an effect of 90% (EC90) of less than 2.24 µM. Further, the IC50 in data set [4] is greater than 1000 µM.
In the same order, the values of `C/C(=N\Nc1ncnc2sc3c(c12)CCCC3)c1nc2ccccc2[nH]1` are 37.3 µM, 15.4, 2.42 µM, 7.06 µM and greater than 1000 µM.
In the same order, the values of `C/C(=N\Nc1ncnc2sc3c(c12)CCC3)c1ccccc1O` are 141 µM, 82.9, 1.72 µM, 4.07 µM and greater than 1000 µM.
In the same order, the values of `O=C(NNc1ncnc2sc3c(c12)CCC3)c1nc2ccccc2[nH]1` are 7.46 µM, 11.6, 0.594 µM, 1.11 µM and greater than 1000 µM.
As for `C/C(=N/Nc1ncnc2sc(Cl)c(C)c12)c1cnccn1`, the cytotoxic concentration (CC50) at 72 h in data set [1] worked out at 3.13 µM. Moreover, the selectivity ratio in data set [2] came to 53.9. In data set [3] (setting [5]), this compound showed a half-maximal effective concentration (EC50) of 0.058 µM and a concentration for an effect of 90% (EC90) of 0.289 µM. In data set [4], the IC50 is greater than 1000 µM.
For `C/C(=N\Nc1ncnc2sc3ccccc3c12)c1cc(O)ccc1O`, in that order: 21 µM, 44.2, 0.475 µM, 0.897 µM and greater than 1000 µM.
`Cc1c(Cl)sc2ncnc(NNC(=O)c3ccccc3O)c12`: in data set [1], the CC50 at 72 h was greater than 8.96 µM. Also, the selectivity ratio in data set [2] was greater than 56.1. In data set [3] (setting [5]), the concentration for a half-maximal effect (EC50) was 0.159 µM. In addition, the IC50 in data set [4] came out at 306 µM.
For the compound `O=C(NNc1ncnc2sc3c(c12)CCCC3)c1cc2ccccc2[nH]1`, the half-maximal cytotoxic concentration (CC50) at 72 h in data set [1] was 74.5 µM. Moreover, the selectivity ratio in data set [2] worked out at 3.6. Besides, in data set [3] (setting [5]), the EC50 worked out at 20.8 µM. In addition, the IC50 in data set [4] was determined as 224 µM.
Regarding `O=C(NNc1ncnc2sc3c(c12)CCC3)c1cc(O)ccc1O`, the CC50 at 72 h in data set [1] was determined as 198 µM. Further, the selectivity ratio in data set [2] was 84.6. In data set [3] (setting [5]), the response was half-maximal at 2.34 µM (EC50) and the EC90 is 3.67 µM. The IC50 in data set [4] is greater than 1000 µM.
For `O=C(NNc1ncnc2sccc12)c1cnccn1`, in that order: 233 µM, 274, 0.851 µM, 2.28 µM and greater than 1000 µM.
In the same order, the values of `O=C(NNc1ncnc2sc3c(c12)CCCC3)c1ccccc1O` are 63.6 µM, 233, 0.273 µM, 0.567 µM and greater than 1000 µM.
For `C/C(=N/Nc1ncnc2sc3c(c12)CCC3)c1ccccn1`, in that order: 14 µM, 11.9, 1.18 µM, 1.44 µM and greater than 1000 µM.
For `C/C(=N\Nc1ncnc2sc3c(c12)CCCC3)c1ccc2ccccc2n1`, the cytotoxic concentration (CC50) at 72 h in data set [1] amounted to 7.23 µM. In data set [2], the selectivity ratio was greater than 10.4. Further, the EC50 in data set [3] (setting [5]) is less than 0.697 µM. The 50% inhibitory concentration (IC50) in data set [4] is greater than 1000 µM.
With `Cc1sc2ncnc(NNC(=O)c3cnccn3)c2c1C`, in data set [1], the half-maximal cytotoxic concentration (CC50) at 72 h worked out at 1.67 µM. Besides, the selectivity ratio in data set [2] was determined as 43.3. Besides, in data set [3] (setting [5]), a half-maximal effect (EC50) was put at 0.0386 µM and the concentration for an effect of 90% (EC90) turned out to be 0.319 µM. Besides, the IC50 in data set [4] is greater than 1000 µM.
On to `C/C(=N\Nc1nc(C)nc2sc3c(c12)CCCC3)c1cnccn1`, for which, in data set [1], the CC50 at 72 h is greater than 3 µM. Also, the selectivity ratio in data set [2] is greater than 42.7. In addition, in data set [3] (setting [5]), the EC50 is 0.069 µM and the 90% effect concentration (EC90) was 0.24 µM. In data set [4], the half-maximal inhibitory concentration (IC50) is greater than 1000 µM.
For `Cc1nc(NNC(=O)c2ccccc2O)c2c3c(sc2n1)CCCC3`, in that order: 25 µM, 19.8, 1.26 µM, 3.07 µM and greater than 1000 µM.
In the same order, the values of `C/C(=N\Nc1ncnc2sc3c(c12)CCCC3)c1cc2ccccc2[nH]1` are 26 µM, 0.42, 61.2 µM, greater than 277 µM and greater than 1000 µM.
For `C/C(=N/Nc1ncnc2sccc12)c1ccccc1O`, in that order: 80.5 µM, 17.2, 4.69 µM, greater than 10.6 µM and greater than 1000 µM.
In the case of `C/C(=N\Nc1ncnc2sc3c(c12)CCCC3)c1cc(O)ccc1O` (stereo in doubt; form 1), in data set [1] (huh-5-2, 72 h, 72 h), the CC50 was greater than 141 µM. The “Ratio CC50/EC50” value in data set [2] is greater than 141. The compound further showed a 50% effective concentration (EC50) in data set [3] of less than 1 µM. Also, in data set [4], the concentration for half-maximal inhibition (IC50) was greater than 1000 µM.
